Among the data in ChEMBL document CHEMBL1138186, “Dynamic pharmacophore model optimization: identification of novel HIV-1 integrase inhibitors” (J Med Chem, 2006) are IC50 values, retold here.

Assay [1] addresses T1, Human immunodeficiency virus type 1 integrase (Human immunodeficiency virus 1, UniProt Q7ZJM1). Put plainly: Inhibition of 3'-processing activity of HIV1 integrase. The essentials:
(§1)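 Then 20 nM 5′-32P-labeled 21-mer oligonucleotide added for 1 h. Quenched with formamide loading dye. % inhibition from 19-mer (3′-processing) or strand transfer product fractions versus DNA-alone and DNA+IN controls. IC50 from log concentration versus % inhibition plot.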

For assay [2], the target named is T1, Human immunodeficiency virus type 1 integrase. Put plainly: Inhibition of strand transfer activity of HIV1 integrase. In a few lines:
as §1

T1 sequence (Q7ZJM1 whole entry): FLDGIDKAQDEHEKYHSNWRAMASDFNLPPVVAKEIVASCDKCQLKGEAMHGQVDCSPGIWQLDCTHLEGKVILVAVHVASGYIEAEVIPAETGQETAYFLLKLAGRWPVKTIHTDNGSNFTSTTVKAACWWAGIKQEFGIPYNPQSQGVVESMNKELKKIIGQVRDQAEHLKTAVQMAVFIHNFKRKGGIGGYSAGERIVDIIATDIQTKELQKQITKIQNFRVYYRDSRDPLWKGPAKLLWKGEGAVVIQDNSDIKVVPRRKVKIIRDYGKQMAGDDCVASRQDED

With `COCCCNS(=O)(=O)c1ccc(Oc2cc(O)c3c(c2O)C(=O)c2ccccc2C3=O)cc1`, the IC50 in assay [1] came out at 100 µM; in assay [2], 23 µM.
For `COc1ccc(C(=O)C2=C(O)C(=O)N(CCN3CCNCC3)C2c2ccccc2F)cc1` (centres undefined), in that order: > 1000 µM and 630 µM.
For the molecule `O=C(C1=C(O)C(=O)N(CCCN2CCOCC2)C1c1ccccc1F)c1ccc(F)cc1` (centres undefined), the IC50 in assay [1] and in assay [2] was > 1000 µM throughout.
Consider `COc1cccc2cc(-c3csc(Nc4cccc(O)c4)n3)c(=O)oc12`, for which the half-maximal inhibitory concentration (IC50) in assay [1] and in assay [2] was > 100 µM in each case.
With `O=C(O)CCC(=O)Nc1ccc(Cl)c(NC(=O)Cc2ccccc2)c1`, the IC50 in assay [1] and in assay [2] was > 100 µM throughout.
In the case of `COc1ccc(C2C(C(=O)c3ccccc3)=C(O)C(=O)N2CCCO)cc1OC` (centres undefined), the half-inhibitory concentration (IC50) in assay [1] and in assay [2] was > 100 µM each time.
Consider `CN(C)CCCN1C(=O)C(O)=C(C(=O)c2cccs2)C1c1cccs1` (centres undefined), for which the IC50 in assay [1] and in assay [2] was > 100 µM in each case.
On to `NCCCCCCNC(=O)c1c(O)oc2ccccc2c1=O`, for which the IC50 in assay [1] and in assay [2] was > 100 µM in each case.
Consider `O=C(NCCCO)c1ccc(CSc2nc(O)c3c4c(sc3n2)CCC4)cc1`, for which the 50% inhibitory concentration (IC50) in assay [1] and in assay [2] was > 100 µM throughout.
On to `O=C(O)CCC(=O)Nc1ccc(S(=O)(=O)Nc2ccc(F)cc2)cc1`, for which the 50% inhibitory concentration (IC50) in assay [1] and in assay [2] was > 100 µM each time.
As to `Cc1ccc(C(=O)C2=C(O)C(=O)N(CCN(C)C)C2c2ccccc2F)cc1` (centres undefined), the IC50 in assay [1] and in assay [2] was > 1000 µM in each case.
With `CCOC(=O)c1c(NC(=O)CC2Sc3ccc(C(F)(F)F)cc3NC2=O)sc2c1CCCC2` (centres undefined), the 50% inhibitory concentration (IC50) in assay [1] and in assay [2] was > 100 µM each time.
Regarding `O=c1oc2c(CN(CCO)CCO)c(O)ccc2cc1-c1nc2ccccc2s1`, the IC50 in assay [1] was found to be 850 µM; in assay [2], 350 µM.
Taken in the same sequence, the figures for `CCOC(=O)C1=C(O)/C(=C\c2ccc(CNC(=O)C(=O)Nc3ccccc3)o2)N=C1C` were > 100 µM and 40 µM.
Turning to `COc1cc(C(c2c[nH]c3ccccc23)c2c[nH]c3ccccc23)ccc1OCC(=O)O`, the IC50 in assay [1] and in assay [2] was > 100 µM throughout.
Turning to `Oc1ccc(C(c2c[nH]c3ccccc23)c2c[nH]c3ccccc23)cc1O`, the IC50 was 53 µM in assay [1] and 10 µM in assay [2].
On to `COc1ccc(C2C(C(=O)c3ccco3)=C(O)C(=O)N2CCN2CCOCC2)c(OC)c1` (centres undefined), for which the results for the half-inhibitory concentration (IC50) in assay [1] and in assay [2] were > 1000 µM and 395 µM, respectively.
Consider `CCN(CC)CCN1C(=O)C(O)=C(C(=O)c2ccccc2)C1c1ccc(OC)cc1OC` (centres undefined), for which the 50% inhibitory concentration (IC50) in assay [1] and in assay [2] was > 1000 µM throughout.
With `COc1ccc(C2C(C(=O)c3ccc(F)cc3)=C(O)C(=O)N2CCN(C)C)cc1OC` (centres undefined), the 50% inhibitory concentration (IC50) in assay [1] and in assay [2] was > 1000 µM each time.
As to `COC(=O)c1c(NC(=O)CC2Nc3ccccc3NC2=O)sc2c1CCCC2` (centres undefined), the IC50 in assay [1] and in assay [2] was > 100 µM throughout.
Take `CCOC(=O)c1c(NC(=O)c2cc3ccccc3oc2=O)sc(C(N)=O)c1C`: the concentration for half-maximal inhibition (IC50) in assay [1] was found to be 90 µM; in assay [2], 56 µM.
Turning to `NCCCNc1ccc2c3c(nn2CCNCCO)-c2c(O)ccc(O)c2C(=O)c13` [PIROXANTRONE], the concentration for half-maximal inhibition (IC50) is 18 µM in assay [1] and 9 µM in assay [2].

In general, IC50 refers to the point on the concentration scale where inhibition reaches its midpoint. Low readings indicate greater potency, high ones weaker potency.
